{"source": "paper PMC3992999", "about": "(Journal of chromatography. B, Analytical technologies in …, 2011)", "key": {"[1]": {"assay": "pilot intravenous pharmacokinetic study in rats", "type": "in vivo", "details": "male, Sprague-Dawley, rat, plasma, 5 mg/kg", "summary_of_the_method": "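Six male Sprague-Dawley rats (180–200 g) with right jugular vein cannulas, fasted 12 h before and 4 h after dosing. Single 5 mg/kg i.v. bolus in saline (0.2 µm filtered) via cannula, flushed with heparinized saline. Plasma from centrifuged blood (10,000 × g, 20 min, 4 °C) held at −20 °C. Chloroform extraction with aripiprazole internal standard. HILIC UPLC/MS in SIR mode (m/z 390; IS 448). Mean ± SD, n = 6.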"}, "[2]": {"assay": "stability of CM156 in rat plasma QC samples under various storage conditions", "type": "in vitro ADME", "details": "for stability in rat plasma: 10, 400 and 3000 ng/mL", "summary_of_the_method": "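Blank rat plasma was spiked to QC levels of 10, 400 and 3000 ng/mL, six replicates each. Conditions were three freeze–thaw cycles (−20 °C 24 h, thaw at room temperature, refreeze 12–24 h), room temperature for 12 h, −20 °C for 1 month, and autosampler reinjection after 24 h at 25 °C. Samples were chloroform-extracted with aripiprazole internal standard, analysed by UPLC/MS, and compared with fresh QCs.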"}, "[3]": {"assay": "stability of stock solutions", "type": "physicochemical"}, "sigma-1 receptors": {"test_system": "sigma-1 receptors", "details": "sigma-1 and sigma-2 in the nanomolar and subnanomolar range; cited from earlier work"}, "sigma-2 receptors": {"test_system": "sigma-2 receptors", "details": "sigma-1 and sigma-2 in the nanomolar and subnanomolar range; cited from earlier work"}, "[4]": {"test_system": "cocaine induced behaviors", "details": "cited from earlier work"}, "sigma receptors": {"test_system": "sigma receptors", "details": "cited from earlier work"}, "effects of cocaine": {"test_system": "effects of cocaine", "details": "cited from earlier work"}, "[5]": {"details": "rat plasma, long term for 30 days (−20 °C), spiked 10 ng/mL"}, "[6]": {"details": "rat plasma, long term for 30 days (−20 °C), spiked 400 ng/mL"}, "[7]": {"details": "rat plasma, short term for 12 h (25 °C), spiked 10 ng/mL"}, "[8]": {"details": "rat plasma, short term for 12 h (25 °C), spiked 400 ng/mL"}, "[9]": {"details": "rat plasma, three freeze thaw cycles, spiked 400 ng/mL"}, "[10]": {"details": "rat plasma, three freeze thaw cycles, spiked 3000 ng/mL"}, "[11]": {"details": "reconstituted samples, auto sampler for 24 h (25 °C), spiked 10 ng/mL"}, "[12]": {"details": "reconstituted samples, auto sampler for 24 h (25 °C), spiked 400 ng/mL"}, "[13]": {"details": "reconstituted samples, auto sampler for 24 h (25 °C), spiked 3000 ng/mL"}}}
{"smiles": "S=c1sc2ccccc2n1CCCCN1CCN(C2CCCCC2)CC1", "note": "[CM156, 3-(4-(4-cyclohexylpiperazin-1-yl)butyl)benzo[d]thiazole-2(3H)-thione]", "values": [{"measurement": "AUC(0-inf)", "setting": "[1]", "result": 802, "unit": "ng·h/mL"}, {"measurement": "Cmax", "setting": "[1]", "result": "1300 ± 200", "unit": "ng/mL"}, {"measurement": "MRT", "setting": "[1]", "result": 1.5, "unit": "h"}, {"measurement": "Vd", "setting": "[1]", "result": "9.6 ± 1.4", "unit": "L/kg"}, {"measurement": "clearance", "setting": "[1]", "result": 103, "unit": "mL/min/kg"}, {"measurement": "half-life", "setting": "[1]; Elimination half-life (t1/2), rats, single intravenous dose of 5 mg/kg, n = 6, mean ± SD", "result": "1.1 ± 0.4", "unit": "h"}, {"measurement": "stability in rat plasma", "setting": "[2]; during three freeze/thaw cycles", "result": "stable"}, {"measurement": "Measured concentration", "setting": "[2]; [5]", "result": "11.2 ± 0.9", "unit": "ng/mL"}, {"measurement": "RE (relative error)", "setting": "[2]; [5]", "result": 12.8, "unit": "%"}, {"measurement": "Measured concentration", "setting": "[2]; [6]", "result": "394.8 ± 17.8", "unit": "ng/mL"}, {"measurement": "RE (relative error)", "setting": "[2]; [6]", "result": "−1.3", "unit": "%"}, {"measurement": "Measured concentration", "setting": "[2]; rat plasma, long term for 30 days (−20 °C), spiked 3000 ng/mL", "result": "2879.4 ± 243.1", "unit": "ng/mL"}, {"measurement": "Measured concentration", "setting": "[2]; [7]", "result": "8.6 ± 0.7", "unit": "ng/mL"}, {"measurement": "RE (relative error)", "setting": "[2]; [7]", "result": "−12.3", "unit": "%"}, {"measurement": "Measured concentration", "setting": "[2]; [8]", "result": "403.6 ± 9.2", "unit": "ng/mL"}, {"measurement": "RE (relative error)", "setting": "[2]; [8]", "result": 2.3, "unit": "%"}, {"measurement": "Measured concentration", "setting": "[2]; rat plasma, short term for 12 h (25 °C), spiked 3000 ng/mL", "result": "2879.4 ± 145.2", "unit": "ng/mL"}, {"measurement": "Measured concentration", "setting": "[2]; rat plasma, three freeze thaw cycles, spiked 10 ng/mL", "result": "9.2 ± 1.1", "unit": "ng/mL"}, {"measurement": "Measured concentration", "setting": "[2]; [9]", "result": "406.4 ± 8.8", "unit": "ng/mL"}, {"measurement": "RE (relative error)", "setting": "[2]; [9]", "result": 1.6, "unit": "%"}, {"measurement": "Measured concentration", "setting": "[2]; [10]", "result": "2879.4 ± 209.8", "unit": "ng/mL"}, {"measurement": "RE (relative error)", "setting": "[2]; [10]", "result": "−4.0", "unit": "%"}, {"measurement": "Measured concentration", "setting": "[2]; [11]", "result": "10.0 ± 0.2", "unit": "ng/mL"}, {"measurement": "RE (relative error)", "setting": "[2]; [11]", "result": 2.2, "unit": "%"}, {"measurement": "Measured concentration", "setting": "[2]; [12]", "result": "404.4 ± 4.7", "unit": "ng/mL"}, {"measurement": "RE (relative error)", "setting": "[2]; [12]", "result": 1.1, "unit": "%"}, {"measurement": "Measured concentration", "setting": "[2]; [13]", "result": "2901.1 ± 59.2", "unit": "ng/mL"}, {"measurement": "RE (relative error)", "setting": "[2]; [13]", "result": "−3.3", "unit": "%"}, {"measurement": "stability in rat plasma", "setting": "[2]; stored at room temperature for 12 h", "result": "stable"}, {"measurement": "stability in rat plasma", "setting": "[2]; stored at −20 °C for 1 month", "result": "stable"}, {"measurement": "stability in reconstituted samples", "setting": "[2]; stored for 24 h in the autosampler at 25 °C", "result": "stable"}, {"measurement": "stock solution stability", "setting": "[3]; one week at −20 °C", "result": "stable"}, {"measurement": "time stock solution is stable", "setting": "[3]; room temperature", "result": "at least 6 h"}, {"measurement": "affinity for sigma-1 receptors", "setting": "sigma-1 receptors", "result": "high affinity"}, {"measurement": "affinity for sigma-2 receptors", "setting": "sigma-2 receptors", "result": "high affinity"}, {"measurement": "cocaine induced place conditioning behaviors", "setting": "[4]", "result": "significantly attenuate"}, {"measurement": "expression of cocaine induced behavioral sensitization", "setting": "[4]", "result": "significantly attenuate"}]}
{"smiles": "COC(=O)[C@H]1[C@@H](OC(=O)c2ccccc2)C[C@@H]2CC[C@H]1N2C", "note": "[cocaine]", "values": [{"measurement": "affinity for sigma receptors", "setting": "sigma receptors", "result": "about 2 µm"}]}
{"smiles": "CN(CCc1ccc(Cl)c(Cl)c1)CCN1CCCC1", "note": "[BD 1008]", "values": [{"measurement": "convulsions of cocaine", "setting": "effects of cocaine", "result": "attenuation"}, {"measurement": "locomotor stimulant effects of cocaine", "setting": "effects of cocaine", "result": "blockade"}, {"measurement": "rewarding effects of cocaine", "setting": "effects of cocaine", "result": "attenuation"}]}
